The structures appear in SMILES notation. Values joined by “and” are separate entries in the source; they are usually repeats but may differ in a detail not shown here. Equal values may be shown once. Some results are limits rather than exact numbers.

The nature of data set [1]: Concentration of inhibitor in human plasma required to double the activated thromboplastin time. It counts as functional.
Data set [2] has as its target Serine protease 1 (Homo sapiens, UniProt P07477). As to the kind of experiment: In vitro inhibition of human trypsin. The essentials:
(§1)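 Inhibition constants (Ki) for each serine protease are the average of at least two determinations, with assay variation of ±10%.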

Data set [3] addresses Plasminogen (Homo sapiens, UniProt P00747). Description: Inhibitory activity against serine protease plasmin.
Data set [4] deals with Prothrombin (Homo sapiens, UniProt P00734). As to the kind of experiment: Inhibition of Thrombin.
Data set [5] deals with Plasma kallikrein (Homo sapiens, UniProt P03952). As to the kind of experiment: Inhibitory activity against serine protease plasma kallikrein. The gist of the method:
as §1

In data set [6] the target is Coagulation factor X (Homo sapiens, UniProt P00742). As to the kind of experiment: Inhibitory activity against serine protease Coagulation factor X. The essentials: as §1
Chain of Coagulation factor X (P00742 41-179 limits assumed): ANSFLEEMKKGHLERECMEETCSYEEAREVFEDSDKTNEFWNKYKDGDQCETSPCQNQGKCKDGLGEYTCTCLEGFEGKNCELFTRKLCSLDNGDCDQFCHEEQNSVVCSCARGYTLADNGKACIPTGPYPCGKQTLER
Chain of Coagulation factor X (P00742 235-488 limits assumed): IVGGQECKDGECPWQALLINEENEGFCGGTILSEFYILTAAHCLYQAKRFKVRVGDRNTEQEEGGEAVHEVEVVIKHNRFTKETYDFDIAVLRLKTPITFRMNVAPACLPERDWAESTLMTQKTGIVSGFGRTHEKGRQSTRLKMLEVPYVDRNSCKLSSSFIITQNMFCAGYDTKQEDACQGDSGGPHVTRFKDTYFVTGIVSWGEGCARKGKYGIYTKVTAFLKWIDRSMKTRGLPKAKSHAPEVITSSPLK
In data set [7] the target is Tissue-type plasminogen activator (Homo sapiens, UniProt P00750). Description: Inhibitory activity against serine protease TPA. The essentials: as §1
Chain of Tissue-type plasminogen activator (P00750 whole entry): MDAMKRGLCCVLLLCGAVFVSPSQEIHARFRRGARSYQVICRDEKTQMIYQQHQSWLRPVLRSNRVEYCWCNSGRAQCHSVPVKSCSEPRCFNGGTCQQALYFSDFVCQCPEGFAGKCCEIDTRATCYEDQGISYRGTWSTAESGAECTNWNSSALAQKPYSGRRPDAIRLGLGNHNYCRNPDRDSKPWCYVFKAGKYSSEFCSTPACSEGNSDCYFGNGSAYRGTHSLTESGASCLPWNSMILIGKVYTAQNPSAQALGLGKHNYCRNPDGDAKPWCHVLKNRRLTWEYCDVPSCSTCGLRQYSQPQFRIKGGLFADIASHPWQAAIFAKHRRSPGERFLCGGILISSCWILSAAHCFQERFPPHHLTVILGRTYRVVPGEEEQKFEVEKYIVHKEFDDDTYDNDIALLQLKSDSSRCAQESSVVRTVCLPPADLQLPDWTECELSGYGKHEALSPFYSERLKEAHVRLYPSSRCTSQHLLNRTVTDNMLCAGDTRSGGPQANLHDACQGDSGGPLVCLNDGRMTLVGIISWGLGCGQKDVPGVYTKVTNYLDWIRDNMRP
The nature of data set [8]: Half-life period after, intravenous injection of 1 mg/kg in rats. Format: ADME, organism-based. Details: dose 1 mg/kg, route intravenous. The following applies: rat, in vivo.
Data set [9] is described as follows: Antithrombotic activity was assessed from the associated plasma protein binding in Human, determined in a thrombin chromogenic assay. Format: functional.
The species named for data set [10] is Rattus norvegicus. As to the kind of experiment: Final concentration in rat plasma. It counts as functional, organism-based. The gist of the method:
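Rats received an iv infusion at 10 µg/kg/min in saline for 120 min before a FeCl3 vascular insult. Plasma inhibitor level was measured at the end of the experiment.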

The nature of data set [11]: Oral bioavailability in rat (dose 10 mg/kg p.o.). Format: ADME, organism-based. The following applies: in vivo. The essentials: (§2)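 Rats were given a single oral dose of 10 mg/kg as a suspension in 1% methocel. Oral bioavailability (F, %) was then determined.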
The nature of data set [12]: Partition coefficient (logP). The following applies: octanol/water. It counts as physicochemical.
The species entered for data set [13] is Rattus norvegicus. As to the kind of experiment: concentration of compound in rat required to double the activated thromboplastin time. Format: functional.
The nature of data set [14]: Area under curve was evaluated after intravenous injection of 1 mg/kg of compound in rats. Format: ADME, organism-based. Details: dose 1 mg/kg, route intravenous. The following applies: rat, in vivo.
A short description of data set [15]: Clearance from dog plasma after intravenous injection of 1 mg/kg of compound. Also noted: dose 1 mg/kg, route intravenous. It counts as ADME, organism-based, Canis lupus familiaris.
The nature of data set [16]: Oral bioavailability in dog after peroral injection of 5 mg/kg of compound. It counts as ADME, organism-based, Canis lupus familiaris. The following applies: in vivo. The essentials:
(§3)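 Dogs were given a single oral dose of 5 mg/kg as a suspension in 1% methocel. Oral bioavailability (F, %) was then determined.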

For data set [17], the species on record is Rattus norvegicus. As to the kind of experiment: Antithrombotic activity was assessed from the associated plasma protein binding in rat, determined in a thrombin chromogenic assay. Format: functional.
Data set [18] can be described thus: Clearance from rat plasma after intravenous injection of 1 mg/kg of compound. It counts as ADME, organism-based. Details: dose 1 mg/kg, route intravenous.
A short description of data set [19]: Oral bioavailability (5 mg/kg, oral) was determined in dogs. It counts as ADME, organism-based, Canis lupus familiaris. The following applies: dog, in vivo. The gist of the method:
as §3

Data set [20] is described as follows: Area under curve was evaluated after intravenous injection of 1 mg/kg of compound in dogs. Details: dose 1 mg/kg, route intravenous. It counts as ADME, organism-based, Canis lupus familiaris. The following applies: dog, in vivo.
The nature of data set [21]: Half-life period after, intravenous injection of 1 mg/kg in dogs. It counts as ADME, organism-based, Canis lupus familiaris. Also noted: dose 1 mg/kg, route intravenous. The following applies: dog, in vivo.
For data set [22], the species on record is Homo sapiens. Description: concentration of compound in human required to double the activated thromboplastin time. Format: functional.
Data set [23] in a line: Half-life period after, peroral injection of 5 mg/kg in dogs. It counts as ADME, organism-based, Canis lupus familiaris. Details: dose 5 mg/kg, route oral. The following applies: dog, in vivo, po.
The nature of data set [24]: Oral bioavailability in rat after peroral injection of 10 mg/kg of compound. Format: ADME, organism-based. The following applies: in vivo. The essentials:
as §2

Data set [25] in a line: concentration of compound in human plasma required to double the activated thromboplastin time. It counts as functional.
The species named for data set [26] is Rattus norvegicus. As to the kind of experiment: Concentration of inhibitor in rat plasma required to double the activated thromboplastin time. It counts as functional.
The nature of data set [27]: Oral bioavailability in rat (dose 10 mg/kg). The following applies: in vivo. Format: ADME, organism-based. The essentials:
as §2

The species entered for data set [28] is Rattus norvegicus. As to the kind of experiment: concentration of compound in rat plasma required to double the activated thromboplastin time. It counts as functional.
Data set [29] is filed under the species Rattus norvegicus. Description: Antithrombotic activity was assessed from the associated plasma protein binding in Rats, determined in a thrombin chromogenic assay. It counts as functional.
The nature of data set [30]: Oral bioavailability (5 mg/kg) was determined in dogs. It counts as ADME, organism-based, Canis lupus familiaris. The following applies: dog, in vivo. The essentials: as §3

Chain of Serine protease 1 (P07477 whole entry): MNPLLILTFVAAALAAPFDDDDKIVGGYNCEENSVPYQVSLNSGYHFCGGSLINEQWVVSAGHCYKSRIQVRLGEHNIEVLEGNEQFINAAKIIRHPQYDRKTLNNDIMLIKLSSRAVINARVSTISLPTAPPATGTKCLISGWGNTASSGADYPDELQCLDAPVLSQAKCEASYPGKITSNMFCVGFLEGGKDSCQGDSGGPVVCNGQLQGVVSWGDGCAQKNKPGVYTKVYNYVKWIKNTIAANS
Chain of Plasminogen (P00747 97-580 limits assumed): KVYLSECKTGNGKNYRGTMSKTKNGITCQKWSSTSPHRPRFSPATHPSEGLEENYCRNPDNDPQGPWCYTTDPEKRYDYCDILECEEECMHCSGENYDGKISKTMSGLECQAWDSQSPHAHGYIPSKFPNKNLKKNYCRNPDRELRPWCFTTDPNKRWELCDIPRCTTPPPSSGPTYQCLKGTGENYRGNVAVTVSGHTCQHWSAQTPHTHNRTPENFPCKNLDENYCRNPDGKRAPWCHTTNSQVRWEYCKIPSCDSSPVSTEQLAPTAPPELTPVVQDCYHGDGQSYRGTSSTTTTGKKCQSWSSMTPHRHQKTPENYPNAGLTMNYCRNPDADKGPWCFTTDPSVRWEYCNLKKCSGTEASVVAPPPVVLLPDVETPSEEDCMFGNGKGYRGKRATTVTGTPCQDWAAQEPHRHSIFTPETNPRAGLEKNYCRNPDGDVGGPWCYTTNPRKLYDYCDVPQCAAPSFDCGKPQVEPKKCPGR
Chain of Plasminogen (P00747 581-810 limits assumed): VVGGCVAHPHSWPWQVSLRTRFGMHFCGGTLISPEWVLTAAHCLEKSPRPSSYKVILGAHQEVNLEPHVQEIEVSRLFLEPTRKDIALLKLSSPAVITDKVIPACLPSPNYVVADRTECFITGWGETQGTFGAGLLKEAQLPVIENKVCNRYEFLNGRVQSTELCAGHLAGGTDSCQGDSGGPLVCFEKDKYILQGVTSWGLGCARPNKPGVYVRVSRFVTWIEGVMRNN
Chain of Plasma kallikrein (P03952 20-390 limits assumed): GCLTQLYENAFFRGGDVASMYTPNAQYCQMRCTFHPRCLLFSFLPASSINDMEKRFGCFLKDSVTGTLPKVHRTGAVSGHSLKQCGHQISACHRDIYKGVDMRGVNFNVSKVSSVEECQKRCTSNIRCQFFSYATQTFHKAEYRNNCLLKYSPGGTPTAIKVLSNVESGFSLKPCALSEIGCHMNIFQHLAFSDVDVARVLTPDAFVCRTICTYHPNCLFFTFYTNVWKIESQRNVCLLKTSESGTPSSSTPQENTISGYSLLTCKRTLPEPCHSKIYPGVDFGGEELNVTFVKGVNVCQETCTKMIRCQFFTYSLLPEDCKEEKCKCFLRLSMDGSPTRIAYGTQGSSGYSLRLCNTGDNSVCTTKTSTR
Chain of Plasma kallikrein (P03952 391-638 limits assumed): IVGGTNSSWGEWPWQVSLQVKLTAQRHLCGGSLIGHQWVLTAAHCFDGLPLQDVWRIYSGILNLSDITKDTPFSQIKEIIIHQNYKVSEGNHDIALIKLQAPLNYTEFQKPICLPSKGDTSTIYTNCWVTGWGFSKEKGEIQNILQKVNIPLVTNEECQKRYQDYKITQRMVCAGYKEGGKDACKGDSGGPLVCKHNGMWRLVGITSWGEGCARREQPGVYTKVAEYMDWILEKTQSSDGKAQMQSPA

On to `CC1CNc2c(cccc2S(=O)(=O)N[C@@H](CCCNC(=N)N)C(=O)N2CCC(C)C[C@@H]2C(=O)O)C1` (single isomer, unassigned) [ARGATROBAN], for which the “2x APTT” value in [1] came to 0.28 µM.
The term Ki denotes the equilibrium dissociation constant of an inhibitor or competing ligand from its target. Read a high Ki as weaker binding. Turning to `NC1CCC(CNC(=O)[C@@H]2CCCN2C(=O)CC(c2ccccc2)c2ccncc2)CC1` (single isomer, unassigned; diastereomer 2), the Ki in [2] is 2.2 µM; in data set [3], 744 µM; in data set [4], 0.0034 µM; in [5], greater than 1000 µM; in [6], 400 µM; in data set [7] it was 436 µM.
With `NC1CCC(CNC(=O)[C@@H]2CCCN2C(=O)CC(c2ccccc2)c2ccncc2)CC1` (single isomer, unassigned; diastereomer 1), the inhibition constant (Ki) in [2] is 19 µM; in data set [4] it was 0.029 µM.
For orientation: half-life means the time needed for the level to fall by half in the phase considered. Low readings indicate rapid decline, high ones slow decline. As a reminder, the bioavailability is the share of a dose that reaches the circulation, judged against a reference dose that is usually intravenous. A higher bioavailability goes with good availability. By logP is commonly meant a log measure of how a compound divides between an organic and an aqueous phase. Low readings indicate lower lipophilicity, high ones higher lipophilicity. As usually defined, the AUC is the area under the concentration-time curve, a measure of exposure. A word on the clearance: it is the rate of elimination divided by the concentration. A high value points to efficient removal. As for `NC1CCC(CNC(=O)[C@@H]2CCCN2C(=O)CC(c2ccccc2)c2ccccc2)CC1.O=C(O)C(F)(F)F` (some centres not stated), the half-life worked out at 4.47 h in [8], 2.92 h in [21] and 2.6 h in [23]. In addition, the Activity in data set [9] and in [17] was 7% each time. Besides, the inhibition constant Ki in data set [2] is 0.353 µM and 0.35 µM; in [3], 744 µM; in [4], 0.002 µM; in data set [5], greater than 1000 µM; in [6] it was 980 µM; in data set [7], greater than 1000 µM. Besides, the Concentration in [10] is 1600 nM. The bioavailability in data set [11] was determined as 10%; in data set [16], 58%; in data set [19], 58%; in [24] it was 10%. In data set [12], this molecule came in with a logP of 0.37. Moreover, the “2x APTT” value in data set [13] worked out at 0.65 µM; in data set [22], 0.67 µM. Besides, the AUC was determined as 1.7 µM·h in data set [14] and 3.81 µM·h in [20]. Also, the clearance in data set [15] was found to be 10.2 mL/min/kg; in [18] it was 23.2 mL/min/kg.
For the molecule `NC1CCC(CNC(=O)[C@@H]2CCCN2C(=O)CC(c2cccnc2)c2ccc3c(c2)OCO3)CC1.O=C(O)C(F)(F)F` (single isomer, unassigned; diastereomer 2), the results for the “2x APTT” value in data set [25] and in data set [26] were 0.3 µM and 0.38 µM, respectively. The Ki in data set [2] is 2.6 µM; in [3] it was 572 µM; in data set [4], 0.00028 µM; in data set [5], 1000 µM; in data set [6] it was 1000 µM; in data set [7], greater than 500 µM. Further, the logP in [12] was -1.62. Moreover, the bioavailability in [27] is less than 5%.
For `Cl.NC1CCC(CNC(=O)[C@@H]2CCCN2C(=O)CC(C2CCCCC2)C2CCCCC2)CC1` (some centres not stated), the “2x APTT” value in data set [25] is 7.1 µM; in [28], 7.2 µM. In addition, the Activity is recorded as 1% in data set [9] and 6% in data set [17]. The Ki in data set [2] was 2.5 µM; in data set [3] it was 176 µM; in [4], 0.014 µM; in data set [5], 170 µM; in [6], 220 µM; in [7] it was 84 µM. The same molecule yielded a Concentration in data set [10] of 658 nM. In addition, in data set [11], the bioavailability amounted to 56%. Moreover, the logP in [12] came to 1.96.
The molecule `NC1CCC(CNC(=O)[C@@H]2CCCN2C(=O)CC2c3ccccc3CCc3ccccc32)CC1.O=C(O)C(F)(F)F` (some centres not stated) gave a bioavailability in data set [27] of 12%. The molecule further yielded an inhibitory constant (Ki) in data set [4] of 0.017 µM.
As to `Cl.NC1CCC(CNC(=O)[C@@H]2CCCN2C(=O)CC2c3ccccc3C=Cc3ccccc32)CC1` (some centres not stated), the Ki is 1.6 µM in [2]; 414 µM in data set [3]; 0.003 µM in [4]; 775 µM in [5]; greater than 1000 µM in data set [6]; 268 µM in data set [7]. The molecule further showed a logP in [12] of 0.27. In [27], this molecule returned a bioavailability of 51%.
Turning to `NC1CCC(CNC(=O)[C@@H]2CCCN2C(=O)CC(c2ccccc2)c2ccccn2)CC1` (single isomer, unassigned; diastereomer 1), the Ki is 0.89 µM in data set [2]; greater than 1000 µM in [3]; 0.0018 µM in [4]; 767 µM in [5]; 370 µM in [6]; greater than 1000 µM in [7].
For the molecule `NC1CCC(CNC(=O)[C@@H]2CCCN2C(=O)CC(c2ccccc2)c2cccnc2)CC1` (single isomer, unassigned; diastereomer 2), the Concentration in data set [10] was found to be 2890 nM.
Take `NC1CCC(CNC(=O)[C@@H]2CCCN2C(=O)CC(c2ccccc2)c2cccnc2)CC1.O=C(O)C(F)(F)F` (single isomer, unassigned; diastereomer 2): the results for the “2x APTT” value in [25] and in [26] were 0.47 µM and 0.59 µM, respectively. Also, the Activity came out at 35% in data set [9] and 56% in [29]. Besides, the Ki in data set [2] is 2.2 µM; in data set [3], greater than 1000 µM; in data set [4], 0.0022 µM; in [5] it was 476 µM; in data set [6] it was greater than 1000 µM; in [7], 746 µM. The molecule further gave a log partition coefficient (logP) in [12] of -0.64. This molecule also registered a bioavailability in data set [30] of 8%.
With `NC1CCC(CNC(=O)[C@@H]2CCCN2C(=O)CC(c2ccccc2)C2CCCCC2)CC1` (single isomer, unassigned; diastereomer 1), the Ki in data set [2] stood at 1.7 µM; in data set [4], 0.008 µM.
In the case of `NC1CCC(CNC(=O)[C@@H]2CCCN2C(=O)CC(c2ccccc2)c2ccccn2)CC1` (single isomer, unassigned; diastereomer 2), the Ki stood at 5 µM in data set [2] and 0.012 µM in data set [4].
Consider `NC1CCC(CNC(=O)[C@@H]2CCCN2C(=O)CC(c2cccnc2)c2ccc3c(c2)OCO3)CC1` (single isomer, unassigned; diastereomer 2), for which, in data set [10], the Concentration was found to be 4000 nM.
Consider `NC1CCC(CNC(=O)[C@@H]2CCCN2C(=O)CC(c2ccccc2)c2cccnc2)CC1` (single isomer, unassigned; diastereomer 1), for which the Ki is 2.8 µM in data set [2] and 0.01 µM in data set [4].
Taken in the same sequence, the figures for `CC(CC(=O)N1CCC[C@H]1C(=O)NCC1CCC(N)CC1)(c1ccccc1)c1ccccc1` (some centres not stated) were 17 µM and 0.016 µM.
For `NC1CCC(CNC(=O)[C@@H]2CCCN2C(=O)CC(c2cccnc2)c2ccc3c(c2)OCO3)CC1` (stereo in doubt), the values for the Ki in data set [2] and in data set [4] were 1.9 µM and 0.0047 µM, respectively.
As to `NC1CCC(CNC(=O)[C@@H]2CCCN2C(=O)CC(c2ccccc2)C2CCCCC2)CC1` (single isomer, unassigned; diastereomer 2), the Ki in data set [2] was 0.3 µM; in data set [4] it was 0.004 µM.

Source of the values: ChEMBL document CHEMBL1130225, “Synthesis of a series of potent and orally bioavailable thrombin inhibitors that utilize 3,3-disubstituted propionic acid derivatives in the P3 position” (J Med Chem, 1997).
